# Assay results taken from ChEMBL document CHEMBL1122142, “Synthesis and antiinflammatory activity of hexahydrothiopyrano[4,3-c]pyrazoles and related analogues” (J Med Chem, 1982).
# Assays:
# Mus musculus [1] = experiment: Inhibition of Mouse Active Arthus reaction following 150 mg/Kg i.p.; 41-60% inhibition.; format: functional; conditions: Mus musculus, ip
# Cavia porcellus [2] = experiment: Tested in delayed hypersensitivity skin reaction (DHSR) after subcutaneous administration, activity reported as percent inhibition of erythema/induration of lesion; 5/18; format: functional
# Outline: (§1)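 Male Hartley guinea pigs were sensitized with Mycobacterium tuberculosis in Freund's incomplete adjuvant, injected into each hind footpad and subcutaneously at the neck. After 3 weeks, 1.2 μg PPD was given intradermally. Compound in sesame oil was given sc, 3 animals per group, 30 min before and 5 h after PPD; screening dose 50 mg/kg.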
# Mus musculus [3] = experiment: Inhibition of Mouse active Arthus (MAA) reaction activity was determined for an ip dose of 150 mg/kg in mouse; 21-30%; format: functional; conditions: route intraperitoneal
# Mus musculus [4] = species: Mus musculus; experiment: Mouse active Arthus (MAA) reaction activity was determined for peroral dose of 300 mg in mouse; 21-30%; format: functional
# Mus musculus [5] = experiment: Mouse active Arthus (MAA) reaction activity was determined for an ip dose of 150 mg/kg in mouse; format: functional; conditions: route intraperitoneal
# Cavia porcellus [6] = experiment: Tested in delayed hypersensitivity skin reaction (DHSR) after subcutaneous administration, activity reported as percent inhibition of erythema/induration of lesion; 15/0; format: functional
# Cavia porcellus [7] = experiment: Tested in delayed hypersensitivity skin reaction (DHSR) after subcutaneous administration, activity reported as percent inhibition of erythema/induration of lesion; 4/12; format: functional; outline: as §1
# Cavia porcellus [8] = experiment: Tested in delayed hypersensitivity skin reaction (DHSR) after subcutaneous administration, activity reported as percent inhibition of erythema/induration of lesion; 15/42; format: functional
# Mus musculus [9] = experiment: The compound was evaluated for the mouse active Arthus (MAA) reaction activity for an ip dose of 150 mg/kg in mouse; 31-40%; format: functional; conditions: route intraperitoneal
# Outline: (§2)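 CD-1 mice were sensitized ip with a 1:1 Freund's complete adjuvant emulsion containing BSA in saline, 5 weeks before challenge. Compound was suspended in 1% Na CMC in pyrogen-free saline and given as one ip or oral dose 1 h before skin challenge with BSA. Screening doses were 150 mg/kg ip and 300 mg/kg po, with some at 75 or 50 mg/kg ip. Lesions were excised 3.5 h after challenge and weighed against controls.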
# Cavia porcellus [10] = experiment: Tested in delayed hypersensitivity skin reaction (DHSR) after subcutaneous administration, activity reported as percent inhibition of erythema/induration of lesion; 11/66; format: functional
# Mus musculus [11] = experiment: Inhibition of Mouse active Arthus (MAA) reaction activity was determined for peroral dose of 150 mg/kg in mouse; 21-30%; format: functional; conditions: route oral
# [12] = Acute toxicity as LD50 value was determined in mice administered orally; format: organism-based; conditions: mouse, in vivo, po
# [13] = Therapeutic ratio was determined for peroral administration; conditions: po; read-out: TR
# Mus musculus [14] = experiment: The compound was evaluated for the mouse active Arthus (MAA) reaction activity expressed as inhibitory dose after ip administration; format: functional; conditions: read-out: ID50 (the source's name); outline: as §2
# Mus musculus [15] = experiment: Inhibition of Mouse active Arthus (MAA) reaction activity was determined for peroral dose of 300 mg/kg in mouse; 41-60%; format: functional; conditions: route oral
# [16] = Acute toxicity as LD50 value was determined in mice administered intraperitoneally; format: organism-based; conditions: mouse, in vivo, ip
# [17] = Therapeutic ratio was determined for intraperitoneal administration; format: ADME; conditions: ip; read-out: TR
# Cavia porcellus [18] = experiment: Tested in delayed hypersensitivity skin reaction (DHSR) after subcutaneous administration, activity reported as percent inhibition of erythema/induration of lesion; 24/41; format: functional; outline: as §1
# Mus musculus [19] = experiment: The compound was evaluated for the mouse active Arthus (MAA) reaction activity expressed as inhibitory dose after oral administration; format: functional; conditions: read-out: ID50 (the source's name); outline: as §2
# Cavia porcellus [20] = experiment: Tested in delayed hypersensitivity skin reaction (DHSR) after subcutaneous administration, activity reported as percent inhibition of erythema/induration of lesion; 9/32; format: functional; outline: as §1
# Mus musculus [21] = experiment: The compound was evaluated for the mouse active Arthus (MAA) reaction activity for an ip screening dose of 50 mg/kg; format: functional; conditions: route intraperitoneal; outline: as §2
# Cavia porcellus [22] = experiment: The compound was evaluated for the delayed hypersensitivity skin reaction (DHSR) activity after subcutaneous administration; 23/37
# Cavia porcellus [23] = experiment: Tested in delayed hypersensitivity skin reaction (DHSR) after subcutaneous administration, activity reported as percent inhibition of erythema/induration of lesion; 0/8; format: functional
# Cavia porcellus [24] = experiment: The compound was evaluated for the delayed hypersensitivity skin reaction (DHSR) activity after subcutaneous administration; 0/0
# Mus musculus [25] = experiment: The compound was evaluated for the mouse active Arthus (MAA) reaction activity for an ip dose of 150 mg/kg in mouse; format: functional; conditions: route intraperitoneal; outline: as §2
smiles,measurement,setting,value
CCCN1N=C2/C(=C/c3ccccc3)CN(C)CC2C1c1ccccc1 (configuration not stated),inhibition in vivo at 150 mg/kg,Mus musculus [1],41%
same,Activity,Cavia porcellus [2],5
"CCCN1N=C2/C(=C/c3ccccc3)C[S+]([O-])CC2C1c1ccccc1 (single isomer, unassigned; isomer A)",inhibition in vivo at 150 mg/kg,Mus musculus [3],21%
"CCCN1N=C2/C(=C/c3ccccc3)C[S+]([O-])CC2C1c1ccccc1 (single isomer, unassigned; isomer B)",inhibition in vivo at 150 mg/kg,Mus musculus [1],41%
O=C(c1ccccc1)N1N=C2/C(=C/c3ccccc3)CS(=O)(=O)CC2C1c1ccccc1 (configuration not stated),Inhibition,Mus musculus [4],21%
same,inhibition in vivo at 150 mg/kg,Mus musculus [5],> 60%
CC(C)(C)c1ccc(/C=C2\CS(=O)(=O)CC3C2=NN(CC2CC2)C3c2ccc(C(C)(C)C)cc2)cc1 (configuration not stated),Activity,Cavia porcellus [6],15
"CCCN1N=C2/C(=C/c3ccc(OC)cc3)C[S+]([O-])CC2C1c1ccc(OC)cc1 (single isomer, unassigned; isomer A)",Activity,Cavia porcellus [7],4
same,inhibition in vivo at 150 mg/kg,Mus musculus [1],41%
CCCn1nc(-c2ccc(OC)cc2)c2c1/C(=C/c1ccc(OC)cc1)CSC2,Activity,Cavia porcellus [8],15
same,inhibition in vivo at 150 mg/kg,Mus musculus [9],31%
CN1CCN(CCCN2N=C3/C(=C/c4ccccc4)CSCC3C2c2ccccc2)CC1 (configuration not stated),inhibition in vivo at 150 mg/kg,Mus musculus [1],41%
same,Activity,Cavia porcellus [10],11
same,inhibition in vivo at 150 mg/kg,Mus musculus [11],21%
Cc1ccccc1/C=C1\CSCC2C1=NN(CCCN1CCN(C)CC1)C2c1ccccc1C.O=C(O)/C=C\C(=O)O (configuration not stated),LD50,[12],> 1200 mg/kg
same,selectivity ratio,[13],> 5.3
same,ED50,Mus musculus [14],30 mg/kg
same,inhibition in vivo at 300 mg/kg,Mus musculus [15],41%
same,LD50,[16],170 mg/kg
same,selectivity ratio,[17],5.7
same,Activity,Cavia porcellus [18],24
same,ED50,Mus musculus [19],225 mg/kg
same,inhibition in vivo at 150 mg/kg,Mus musculus [5],> 60%
CCCn1nc(-c2ccc(Cl)cc2)c2c1/C(=C/c1ccc(Cl)cc1)CSC2,inhibition in vivo at 150 mg/kg,Mus musculus [1],41%
CN1CCN(CCCN2N=C3/C(=C/c4ccccc4)COCC3C2c2ccccc2)CC1.O=C(O)/C=C\C(=O)O (configuration not stated),Activity,Cavia porcellus [20],9
same,inhibition in vivo at 50 mg/kg,Mus musculus [21],> 60%
C(=C1/CSCC2C1=NNC2c1ccccc1)/c1ccccc1 (configuration not stated),Activity,Cavia porcellus [22],23
same,inhibition in vivo at 150 mg/kg,Mus musculus [1],41%
CCCn1nc(-c2ccccc2)c2c1/C(=C/c1ccccc1)COC2,inhibition in vivo at 150 mg/kg,Mus musculus [9],31%
O=S1(=O)C/C(=C\c2ccc(Cl)cc2)C2=NN(c3ccccc3)C(c3ccc(Cl)cc3)C2C1 (configuration not stated),Activity,Cavia porcellus [23],0
CN1CCN(CCCN2N=C3/C(=C/c4ccc([S+](C)[O-])cc4)COCC3C2c2ccc([S+](C)[O-])cc2)CC1.O=C(O)/C=C\C(=O)O (configuration not stated),Activity,Cavia porcellus [24],0
same,inhibition in vivo at 150 mg/kg,Mus musculus [25],< 20%
